Data reported in ChEMBL document CHEMBL4321857, “Synthesis and Pharmacological Evaluation of Triazolopyrimidinone Derivatives as Noncompetitive, Intracellular Antagonists for CC Chemokine Receptors 2 and 5” (J Med Chem, 2019).
The source made the active and inactive calls. The rule behind the calls is not given here.

Key:
[1] = target: T1, C-C chemokine receptor type 2 (Homo sapiens, UniProt P41597); experiment: Displacement of [3H]-CCR2-RA-[R] from human CCR2 expressed in human U2OS cells incubated for 2 hrs by scintillation spectrometric method; assay type: cell-based
Target sequence in this assay (P41597 whole entry): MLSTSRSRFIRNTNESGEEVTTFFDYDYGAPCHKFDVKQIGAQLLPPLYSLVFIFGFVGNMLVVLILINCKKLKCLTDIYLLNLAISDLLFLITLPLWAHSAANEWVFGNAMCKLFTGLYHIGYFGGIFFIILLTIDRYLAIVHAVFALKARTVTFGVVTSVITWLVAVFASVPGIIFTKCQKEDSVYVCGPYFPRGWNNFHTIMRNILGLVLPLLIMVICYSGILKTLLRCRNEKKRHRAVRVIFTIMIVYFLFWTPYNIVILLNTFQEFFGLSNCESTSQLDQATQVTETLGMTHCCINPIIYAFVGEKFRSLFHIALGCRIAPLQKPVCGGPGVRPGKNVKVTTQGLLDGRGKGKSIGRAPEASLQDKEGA

[2] = target: T2, C-C chemokine receptor type 5 (Homo sapiens, UniProt P51681); experiment: Antagonist activity at human TEV cleavage site-linked CCR5 expressed in human U2OS cells harboring beta-lactamase reporter gene assessed as inhibition of CCL3-induced beta-arrestin recruitment at 1 uM incubated for 30 mins followed by CCL3 stimulation and measured after 16 hrs by Tango assay relative to control; assay type: cell-based
Target sequence in this assay (P51681 whole entry, looked up): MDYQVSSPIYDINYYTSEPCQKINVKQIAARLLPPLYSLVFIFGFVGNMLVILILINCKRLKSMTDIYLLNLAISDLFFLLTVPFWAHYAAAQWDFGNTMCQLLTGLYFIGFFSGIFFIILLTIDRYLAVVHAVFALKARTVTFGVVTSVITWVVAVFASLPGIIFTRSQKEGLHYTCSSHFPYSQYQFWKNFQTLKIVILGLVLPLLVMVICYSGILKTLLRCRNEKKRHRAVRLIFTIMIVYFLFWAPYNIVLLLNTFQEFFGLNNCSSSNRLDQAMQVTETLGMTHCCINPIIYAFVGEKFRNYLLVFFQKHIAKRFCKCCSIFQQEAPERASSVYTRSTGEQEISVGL

[3] = target: T2, C-C chemokine receptor type 5; experiment: Antagonist activity at human TEV cleavage site-linked CCR5 expressed in human U2OS cells harboring beta-lactamase reporter gene assessed as inhibition of CCL3-induced beta-arrestin recruitment incubated for 30 mins followed by CCL3 stimulation and measured after 16 hrs by Tango assay; assay type: cell-based
Target sequence in this assay (P51681 whole entry): as the sequence (P51681 whole entry, looked up) above

[4] = target: T1, C-C chemokine receptor type 2; experiment: Antagonist activity at human TEV cleavage site-linked CCR2b expressed in human U2OS cells harboring beta-lactamase reporter gene assessed as inhibition of CCL2-induced beta-arrestin recruitment incubated for 30 mins followed by CCL2 stimulation and measured after 16 hrs by Tango assay; assay type: cell-based
In short: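 Tango CCR2b-bla U2OS cells: 10 000 cells/well in FreeStyle medium, 30 min preincubation at room temperature with increasing antagonist concentrations (DMSO ≤0.5%), then 16 h with CCL2 at EC80 (5 nM), 37 °C, 5% CO2. LiveBLAzer-FRET B/G substrate 2 h at room temperature; 460/535 nm emission ratio at 400 nm excitation. IC50 by nonlinear regression.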
Target sequence in this assay (P41597 whole entry): as the sequence (P41597 whole entry) above

[5] = species: Homo sapiens; experiment: Selectivity ratio of IC50 for human TEV cleavage site-linked CCR5 expressed in human U2OS cells to IC50 for human TEV cleavage site-linked CCR2b expressed in human U2OS cells; assay type: cell-based
[6] = target: T1, C-C chemokine receptor type 2; experiment: Non-competitive insurmountable antagonist activity at human CCR2 expressed in human U2OS cell membranes assessed as Emax for CCL2-stimulated [35S]GTPgammaS binding at 10 nM preincubated for 30 mins followed by [35S]GTPgammaS addition and measured after 90 mins (reference value: 107 +/- 2%); assay type: functional
Target sequence in this assay (P41597 whole entry, looked up): as the sequence (P41597 whole entry) above

[7] = target: T1, C-C chemokine receptor type 2; experiment: Non-competitive insurmountable antagonist activity at human CCR2 expressed in human U2OS cell membranes assessed as Emax for CCL2-stimulated [35S]GTPgammaS binding at 30 nM preincubated for 30 mins followed by [35S]GTPgammaS addition and measured after 90 mins (reference value: 107 +/- 2%); assay type: functional
Target sequence in this assay (P41597 whole entry, looked up): as the sequence (P41597 whole entry) above

[8] = target: T1, C-C chemokine receptor type 2; experiment: Non-competitive insurmountable antagonist activity at human CCR2 expressed in human U2OS cell membranes assessed as Emax for CCL2-stimulated [35S]GTPgammaS binding at 100 nM preincubated for 30 mins followed by [35S]GTPgammaS addition and measured after 90 mins (reference value: 107 +/- 2%); assay type: functional
Target sequence in this assay (P41597 whole entry, looked up): as the sequence (P41597 whole entry) above

[9] = target: T2, C-C chemokine receptor type 5; experiment: Non-competitive insurmountable antagonist activity at human CCR5 expressed in human U2OS cell membranes assessed as Emax for CCL3-stimulated [35S]GTPgammaS binding at 100 nM preincubated for 30 mins followed by [35S]GTPgammaS addition and measured after 90 mins (reference value: 108 +/- 2%); assay type: functional
Target sequence in this assay (P51681 whole entry, looked up): as the sequence (P51681 whole entry, looked up) above

[10] = target: T2, C-C chemokine receptor type 5; experiment: Non-competitive insurmountable antagonist activity at human CCR5 expressed in human U2OS cell membranes assessed as Emax for CCL3-stimulated [35S]GTPgammaS binding at 300 nM preincubated for 30 mins followed by [35S]GTPgammaS addition and measured after 90 mins (reference value: 108 +/- 2%); assay type: functional
Target sequence in this assay (P51681 whole entry, looked up): as above

[11] = target: T2, C-C chemokine receptor type 5; experiment: Non-competitive insurmountable antagonist activity at human CCR5 expressed in human U2OS cell membranes assessed as Emax for CCL3-stimulated [35S]GTPgammaS binding at 1000 nM preincubated for 30 mins followed by [35S]GTPgammaS addition and measured after 90 mins (reference value: 108 +/- 2%); assay type: functional
Target sequence in this assay (P51681 whole entry, looked up): as above

[12] = target: T1, C-C chemokine receptor type 2; experiment: Inverse agonist activity at human CCR2 assessed as reduction in [35S]GTPgammaS binding at 1 uM relative to control; assay type: functional; design: scale not given: the % may be the effect or the level left
Target sequence in this assay (P41597 whole entry, looked up): as the sequence (P41597 whole entry) above

[13] = target: T1, C-C chemokine receptor type 2; experiment: Non-competitive insurmountable antagonist activity at human CCR2 expressed in human U2OS cell membranes assessed as Emax for CCL2-stimulated [35S]GTPgammaS binding at 1 nM preincubated for 30 mins followed by [35S]GTPgammaS addition and measured after 90 mins (reference value: 107 +/- 2%); assay type: functional
Target sequence in this assay (P41597 whole entry, looked up): as the sequence (P41597 whole entry) above

[14] = target: T1, C-C chemokine receptor type 2; experiment: Non-competitive insurmountable antagonist activity at human CCR2 expressed in human U2OS cell membranes assessed as Emax for CCL2-stimulated [35S]GTPgammaS binding at 3 nM preincubated for 30 mins followed by [35S]GTPgammaS addition and measured after 90 mins (reference value: 107 +/- 2%); assay type: functional
Target sequence in this assay (P41597 whole entry, looked up): as the sequence (P41597 whole entry) above

[15] = target: T2, C-C chemokine receptor type 5; experiment: Non-competitive insurmountable antagonist activity at human CCR5 expressed in human U2OS cell membranes assessed as Emax for CCL3-stimulated [35S]GTPgammaS binding at 30 nM preincubated for 30 mins followed by [35S]GTPgammaS addition and measured after 90 mins (reference value: 108 +/- 2%); assay type: functional
Target sequence in this assay (P51681 whole entry, looked up): as the sequence (P51681 whole entry, looked up) above

[16] = target: T1, C-C chemokine receptor type 2; experiment: Antagonist activity at CCR2b in human THP1 cells assessed as inhibition of human MCP1 induced calcium flux by fluo-4 dye based fluorescence assay; assay type: functional, cell-based
Target sequence in this assay (P41597 whole entry): as the sequence (P41597 whole entry) above

SMILES	Ki ([1]; read-out: Ki) [nM]	inhibition [2]	also measured
Nc1nc2[nH]c(C3CC3)c(Cc3ccccc3)c(=O)n2n1	5.9	35%	Ki ([1]; read-out: pKi (converted)): 5.37 nM
CC[C@@H](c1ccc(F)c(F)c1)n1c(C(=O)OC)c(-c2ccno2)[nH]c1=S	–	< 50%	–
Cc1ccc(-c2[nH]c3nc(N)nn3c(=O)c2Cc2cccc(Cl)c2)cc1	159	–	Ki ([1]; read-out: pKi (converted)): 155 nM
CCCc1[nH]c2nc(N)nn2c(=O)c1Cc1cccc(Cl)c1	3.6	64%	Ki ([1]; read-out: pKi (converted)): 3.47 nM
COc1cccc(Cc2c(C3CC3)[nH]c3nc(N)nn3c2=O)c1	13	–	–
CC(C)c1[nH]c2nc(N)nn2c(=O)c1Cc1cccc(Cl)c1Cl	1.6	> 70%	IC50 ([3]; read-out: pIC50 (converted)): 81.3 nM; IC50 [4]: 21 nM; Ratio IC50 [5]: 4; Emax [6]: 91%; Emax [7]: 75%; Emax [8]: 50%; Emax [9]: 79%; Emax [10]: 56%; Emax [11]: 25%; Activity [12]: 7 to 8%
CC(C)c1[nH]c2nc(N)nn2c(=O)c1Cc1ccc(Cl)c(Br)c1	0.4	> 70%	IC50 ([3]; read-out: pIC50 (converted)): 112 nM; IC50 [4]: 4 nM; Ratio IC50 [5]: 29; Emax [6]: 33%; Emax [13]: 72%; Emax [14]: 51%; Emax [9]: 58%; Emax [10]: 35%; Emax [15]: 81%; Activity [12]: 7 to 8%
Nc1nc2[nH]c(C3CC3)c(Cc3ccc(Cl)cc3)c(=O)n2n1	1.8	31%	–
Nc1nc2[nH]c(C3CC3)c(Cc3cccc(Br)c3)c(=O)n2n1	0.9	60%	Ki ([1]; read-out: pKi (converted)): 0.832 nM
Cc1cccc(Cc2c(C3CC3)[nH]c3nc(N)nn3c2=O)c1	2.5	62%	–
Cc1ccccc1Cc1c(C2CC2)[nH]c2nc(N)nn2c1=O	15.7	28%	–
COc1ccccc1Cc1c(C2CC2)[nH]c2nc(N)nn2c1=O	105	–	–
CCCCc1[nH]c2nc(N)nn2c(=O)c1Cc1cccc(Cl)c1	2.3	> 70%	IC50 ([3]; read-out: pIC50 (converted)): 513 nM
Cc1ccc(Cc2c(C3CC3)[nH]c3nc(N)nn3c2=O)cc1	3.5	–	–
O=C(O)c1ccccc1Oc1ccc(Cl)cc1NS(=O)(=O)c1ccc(Cl)c(Cl)c1	–	< 50%	–
CC(C)c1[nH]c2nc(N)nn2c(=O)c1Cc1cc(Cl)ccc1Cl	22.5	20%	–
CC(C)c1[nH]c2nc(N)nn2c(=O)c1Cc1cc(Cl)cc(Cl)c1	2.2	> 70%	IC50 ([3]; read-out: pIC50 (converted)): 324 nM
CC(C)c1[nH]c2nc(N)nn2c(=O)c1Cc1cccc(Cl)c1	1.9	> 70%	IC50 ([3]; read-out: pIC50 (converted)): 275 nM
CCCCCc1[nH]c2nc(N)nn2c(=O)c1Cc1cccc(Cl)c1	7.2	38%	–
CC(=O)C1=C(O)C(=O)N(c2ccc(Cl)cc2F)[C@@H]1C1CCCCC1	–	< 50%	IC50 ([3]; read-out: IC50): 703 nM
Cc1[nH]c2nc(N)nn2c(=O)c1Cc1cccc(Cl)c1	17.2	–	Ki ([1]; read-out: pKi (converted)): 16.6 nM

SMILES	Ki ([1]; read-out: Ki) [nM]	inhibition [2]	also measured
Cc1nc2[nH]c(C3CC3)c(Cc3cccc(Cl)c3)c(=O)n2n1	3.5	35%	–
CCC(CC)Cc1[nH]c2nc(N)nn2c(=O)c1Cc1cccc(Cl)c1	6.4	29%	–
CCc1[nH]c2nc(N)nn2c(=O)c1Cc1cccc(Cl)c1	4	29%	–
Nc1nc2[nH]c(C3CC3)c(Cc3ccc(Br)cc3)c(=O)n2n1	1.5	14%	–
Nc1nc2[nH]c(C3CC3)c(Cc3ccccc3Cl)c(=O)n2n1	14.5	27%	–
Nc1nc2[nH]c(C3CC3)c(Cc3cccc(C(F)(F)F)c3)c(=O)n2n1	5.9	36%	Ki ([1]; read-out: pKi (converted)): 5.5 nM
CCCCCCCc1[nH]c2nc(N)nn2c(=O)c1Cc1cccc(Cl)c1	178	–	Ki ([1]; read-out: pKi (converted)): 174 nM
CC(C)c1[nH]c2nc(N)nn2c(=O)c1Cc1ccc(Cl)c(Cl)c1	0.6	> 70%	IC50 ([3]; read-out: pIC50 (converted)): 123 nM
Nc1nc2[nH]c(C3CC3)c(Cc3ccc(F)cc3)c(=O)n2n1	4.1	31%	–
Nc1nc2[nH]c(C3CC3)c(Cc3ccc(Cl)c(Cl)c3)c(=O)n2n1	0.4	> 70%	IC50 ([3]; read-out: pIC50 (converted)): 214 nM
Cc1ccc(-c2ccc3c(c2)C=C(C(=O)Nc2ccc(C[N+](C)(C)C4CCOCC4)cc2)CCC3)cc1	–	Active	IC50 ([3]; read-out: IC50): 6 nM
Nc1nc2[nH]c(C3CCCC3)c(Cc3cccc(Cl)c3)c(=O)n2n1	1.6	> 70%	IC50 ([3]; read-out: pIC50 (converted)): 372 nM
O=c1c(Cc2cccc(Cl)c2)c(C2CC2)[nH]c2ncnn12	1.7	60%	–
CCCCCCc1[nH]c2nc(N)nn2c(=O)c1Cc1cccc(Cl)c1	22	–	–
Nc1nc2[nH]c(-c3ccccc3)c(Cc3cccc(Cl)c3)c(=O)n2n1	26.7	–	–
Nc1nc2[nH]c(CCc3ccccc3)c(Cc3cccc(Cl)c3)c(=O)n2n1	52.3	–	Ki ([1]; read-out: pKi (converted)): 51.3 nM
Nc1nc2[nH]c(C3CC3)c(Cc3cccc(F)c3)c(=O)n2n1	3.4	43%	–
COc1ccc(Cc2c(C3CC3)[nH]c3nc(N)nn3c2=O)cc1	20.9	–	–
CC(C)c1[nH]c2nc(N)nn2c(=O)c1Cc1cc(Br)cc(Br)c1	2.1	64%	–
Nc1nc2[nH]c(C3CC3)c(Cc3cccc(Cl)c3)c(=O)n2n1	1.3	> 70%	IC50 [16]: 16 to 20 nM; IC50 ([3]; read-out: pIC50 (converted)): 575 nM; IC50 [4]: 10 nM
Nc1nc2[nH]c(C3CC3)c(Cc3cccc(I)c3)c(=O)n2n1	0.9	66%	–
